Data reported in ChEMBL document CHEMBL5316274 (J Med Chem, 2023).
Activity calls are given as the source filed them. The rule behind the calls is not given here.

Experiments:
Mu-type opioid receptor [1] = molecular target: T1, Mu-type opioid receptor (Mus musculus, UniProt P42866); assay: Binding affinity to mouse mu opioid receptor expressed in CHO cell membrane assessed as inhibition constant incubated for 1.5 hrs by competitive radioligand binding assay; format: cell membranes
[2] = molecular target: Kappa-type opioid receptor (Mus musculus, UniProt P33534); assay: Binding affinity to mouse kappa opioid receptor expressed in CHO cell membrane assessed as inhibition constant incubated for 1.5 hrs by competitive radioligand binding assay; format: cell membranes
Mus musculus [3] = assay: Antinociceptive activity in Swiss Webster mouse assessed as inhibition of morphine induced latency to tail withdrawal at 10 mg/kg, sc preincubated for 5 mins followed by morphine addition and measured after 20 mins by warm water tail immersion assay; format: functional, organism-based; conditions: time 25.0 min
Summary of the method: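 Male Swiss-Webster mice (n = 5). Compound is given s.c. at time 0 (10 mg/kg in the single-dose screen, a dose range for AD50), and morphine 10 mg/kg follows 5 min later. Tail flick is tested in 56 ± 0.1 °C water 20 min after morphine and scored as % MPE. Saline and morphine alone are the controls.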

Mus musculus [4] = species: Mus musculus; assay: Selectivity ratio, ratio of Ki for binding affinity to mouse kappa opioid receptor expressed in CHO cell membrane to Ki for binding affinity to mouse mu opioid receptor expressed in CHO cell membrane
Mu-type opioid receptor [5] = molecular target: T1, Mu-type opioid receptor; assay: Binding affinity to mouse mu opioid receptor expressed in CHO cell membrane assessed as [35S]GTPgammaS binding incubated for 1.5 hrs by liquid scintillation counter analysis; format: cell membranes
Summary of the method: (§1)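 MOR [35S]GTPγS functional assay in MOR-CHO membranes (Bmax about 2.5–4 pmol/mg). Efficacy is expressed as % of the maximal stimulation by full agonist DAMGO.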

[6] = molecular target: Mu-type opioid receptor (Mus musculus) (UniProt P42866); assay: Binding affinity to mouse mu opioid receptor expressed in CHO cell membrane assessed as stimulation of [35S]-GTPgammaS binding by measuring maximal efficacy incubated for 1.5 hrs by scintillation spectroscopy analysis relative DAMGO; format: cell membranes; summary of the method: as §1
[7] = Selectivity ratio, ratio of Ki for binding affinity to human delta opioid receptor expressed in CHO cell membrane to Ki for binding affinity to mouse mu opioid receptor expressed in CHO cell membrane

| SMILES | Ki (Mu-type opioid receptor [1]) [nM] | Ki [2] [nM] | Activity (Mus musculus [3]) | Ratio Ki (Mus musculus [4]) | EC50 (Mu-type opioid receptor [5]) [nM] | Emax [6] [%] | Ratio Ki [7] | Emax ([6]; filed as modulator) [%] |
| --- | --- | --- | --- | --- | --- | --- | --- | --- |
| O=C(N[C@H]1CC[C@@]2(O)[C@H]3Cc4ccc(O)c5c4[C@@]2(CCN3CC2CC2)[C@H]1O5)c1cccc2cc(-c3ccccc3)[nH]c12 | 2.45 | 6.42 | inactive | 2.6 | 2.07 | 7.44 |  |  |
| O=C(N[C@H]1CC[C@@]2(O)[C@H]3Cc4ccc(O)c5c4[C@@]2(CCN3CC2CC2)[C@H]1O5)c1cccc2cc(Cl)[nH]c12 | 0.65 | 2.73 |  | 4.2 | 1.82 | 14.8 | 2.8 |  |
| CC(=O)Nc1c[nH]c2c(C(=O)N[C@@H]3CC[C@@]4(O)[C@H]5Cc6ccc(O)c7c6[C@@]4(CCN5CC4CC4)[C@H]3O7)cccc12 | 0.27 | 6.52 | inactive | 24.4 | 0.88 | 8.84 | 116 |  |
| CC(C)c1c[nH]c2c(C(=O)N[C@H]3CC[C@@]4(O)[C@H]5Cc6ccc(O)c7c6[C@@]4(CCN5CC4CC4)[C@H]3O7)cccc12 | 2.78 | 11 | inactive | 4 | 2.48 | 8.37 | 9.3 |  |
| O=C(N[C@@H]1CC[C@@]2(O)[C@H]3Cc4ccc(O)c5c4[C@@]2(CCN3CC2CC2)[C@H]1O5)c1cccc2c(Br)c[nH]c12 | 0.7 | 1.08 |  | 1.6 | 1.05 |  | 16.7 | 70.4 |
| N#Cc1c[nH]c2c(C(=O)N[C@H]3CC[C@@]4(O)[C@H]5Cc6ccc(O)c7c6[C@@]4(CCN5CC4CC4)[C@H]3O7)cccc12 | 0.87 | 5.46 | inactive |  | 2.54 | 11.4 | 14 |  |
| N#Cc1c[nH]c2c(C(=O)N[C@@H]3CC[C@@]4(O)[C@H]5Cc6ccc(O)c7c6[C@@]4(CCN5CC4CC4)[C@H]3O7)cccc12 | 0.38 | 1 | inactive | 2.7 | 3.07 | 38.8 | 67.4 |  |
| O=C(N[C@H]1CC[C@@]2(O)[C@H]3Cc4ccc(O)c5c4[C@@]2(CCN3CC2CC2)[C@H]1O5)c1cccc2c(Br)c[nH]c12 | 0.93 | 5.28 | inactive | 5.7 | 2.46 | 14.9 | 20.6 |  |
| O=C(N[C@@H]1CC[C@@]2(O)[C@H]3Cc4ccc(O)c5c4[C@@]2(CCN3CC2CC2)[C@H]1O5)c1cccc2cc(-c3ccccc3)[nH]c12 | 3.26 | 1.14 | inactive | 0.4 | 5.44 | 10.2 | 7.3 |  |
| O=C(N[C@H]1CC[C@@]2(O)[C@H]3Cc4ccc(O)c5c4[C@@]2(CCN3CC2CC2)[C@H]1O5)c1cccc2c(-c3ccccc3)c[nH]c12 | 2.37 | 13.4 | inactive | 5.7 | 1.85 | 5.57 | 6.3 |  |
| CC(=O)Nc1c[nH]c2c(C(=O)N[C@H]3CC[C@@]4(O)[C@H]5Cc6ccc(O)c7c6[C@@]4(CCN5CC4CC4)[C@H]3O7)cccc12 | 0.23 | 2.1 | inactive | 9.4 | 1.48 | 9.97 | 23 |  |
| O=C(N[C@H]1CC[C@@]2(O)[C@H]3Cc4ccc(O)c5c4[C@@]2(CCN3CC2CC2)[C@H]1O5)c1cccc2cc(Br)[nH]c12 | 0.48 | 1.5 | Active | 3.1 |  | 13.3 | 14 |  |
| O=C(N[C@H]1CC[C@@]2(O)[C@H]3Cc4ccc(O)c5c4[C@@]2(CCN3CC2CC2)[C@H]1O5)c1cccc2c(C3CCCCC3)c[nH]c12 | 2.11 | 9.65 | inactive | 4.6 | 2.62 | 20.5 | 8.9 |  |
| CC(C)c1c[nH]c2c(C(=O)N[C@@H]3CC[C@@]4(O)[C@H]5Cc6ccc(O)c7c6[C@@]4(CCN5CC4CC4)[C@H]3O7)cccc12 | 0.89 | 0.98 | inactive | 1.1 | 1.73 | 36.2 | 22.2 |  |
| O=C(N[C@@H]1CC[C@@]2(O)[C@H]3Cc4ccc(O)c5c4[C@@]2(CCN3CC2CC2)[C@H]1O5)c1cccc2c(C3CCCC3)c[nH]c12 | 1.45 | 10.8 | inactive | 7.5 |  | 21.3 | 6.8 |  |
| N#Cc1cc2cccc(C(=O)N[C@H]3CC[C@@]4(O)[C@H]5Cc6ccc(O)c7c6[C@@]4(CCN5CC4CC4)[C@H]3O7)c2[nH]1 | 0.87 | 7.1 | inactive | 8.2 | 3.58 | 14.4 |  |  |
| O=C(N[C@@H]1CC[C@@]2(O)[C@H]3Cc4ccc(O)c5c4[C@@]2(CCN3CC2CC2)[C@H]1O5)c1cccc2c(C3CCCCC3)c[nH]c12 | 5.57 | 41.7 | inactive | 7.5 | 20.8 | 6.23 | 11.5 |  |
| O=Cc1c[nH]c2c(C(=O)N[C@H]3CC[C@@]4(O)[C@H]5Cc6ccc(O)c7c6[C@@]4(CCN5CC4CC4)[C@H]3O7)cccc12 | 0.25 | 2.82 | inactive | 11.3 | 0.89 | 8.24 | 47.5 |  |
| CC(=O)c1c[nH]c2c(C(=O)N[C@@H]3CC[C@@]4(O)[C@H]5Cc6ccc(O)c7c6[C@@]4(CCN5CC4CC4)[C@H]3O7)cccc12 | > 50 | 15.6 | inactive |  | 204 | 10.9 |  |  |
| O=C(N[C@@H]1CC[C@@]2(O)[C@H]3Cc4ccc(O)c5c4[C@@]2(CCN3CC2CC2)[C@H]1O5)c1cccc2cc(Cl)[nH]c12 | 0.63 | 1.28 |  | 2 | 1.4 | 38.5 | 3.8 |  |
| O=C(N[C@H]1CC[C@@]2(O)[C@H]3Cc4ccc(O)c5c4[C@@]2(CCN3CC2CC2)[C@H]1O5)c1cccc2c([N+](=O)[O-])c[nH]c12 | 1.07 | 9.84 | inactive |  | 2.32 | 11.3 |  |  |
| CC(=O)c1c[nH]c2c(C(=O)N[C@H]3CC[C@@]4(O)[C@H]5Cc6ccc(O)c7c6[C@@]4(CCN5CC4CC4)[C@H]3O7)cccc12 | 0.43 |  | inactive | 14.9 | 5.21 | 9.81 | 25.4 |  |
| N#Cc1cc2cccc(C(=O)N[C@@H]3CC[C@@]4(O)[C@H]5Cc6ccc(O)c7c6[C@@]4(CCN5CC4CC4)[C@H]3O7)c2[nH]1 | 0.73 | 1.66 |  | 2.3 | 3.78 | 21.3 | 16.5 |  |
